PTPN22 inh 2: PTPN22 phosphatase inhibitors, primary screen, biochemical, DiFMUP fluorescence, 2 µM; 96,000 tested, 0.21% active; recombinant LYP catalytic domain; AID 640, 2007; inhibition, % at 2 µM; Tyrosine-protein phosphatase non-receptor type 22 (Homo sapiens), Q9Y2R2;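 active = inhibition at 2 µM at or above a set limit, the screen mean plus 3 SD, cut at about 24% in these data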
PTPN22 act: LYP phosphatase activators, primary screen, biochemical, DiFMUP fluorescence, 2 µM; Tyrosine-protein phosphatase non-receptor type 22 (Homo sapiens), Q9Y2R2; recombinant LYP; 0 = plate median, 100 = signal doubled; activation, % at 2 µM; 96,000 tested, 0.11% active;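 active = activation at 2 µM above a set limit, the mean plus 5 SD, cut at about 37% in these data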
PTK2B oligo ant: antagonists of Pyk2 self-association, primary screen, Q293 cells, FERM NanoBiT luminescence, HTS | Protein-tyrosine kinase 2-beta (Homo sapiens), Q14289 | hits give low values | z-score (the deposit names both 25 µM and 10 µM) | 99,000 tested, 0.83% active | AID 1347419, 2020;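 active = Z-score of -3 or lower, scaled per plate to the spread of control and sample wells; inactive = z-score above -3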;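 also: negative z-score means lost luminescence so less FERM oligomerization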
HIV Rev-RRE inh: HIV-1 Rev-RRE binding inhibitors, primary screen, biochemical, FRET, protein-RNA interaction | P05866 | Rev peptide-RRE RNA binding | inhibition, % at 8 µM | 97,000 tested, 0.79% active | AID 704, 2007;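 active = inhibition above the screen-wide mean plus 3 SD, cut at about 35% in these data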
Target sequence (P05866 whole entry, looked up): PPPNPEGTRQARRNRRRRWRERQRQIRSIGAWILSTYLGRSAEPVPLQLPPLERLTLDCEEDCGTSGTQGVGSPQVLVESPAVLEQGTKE
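Assay system: Rev peptide and RRE RNA, both fluorescently labelled; times: 5 min preincubation and 15 min binding, 25 °C; detection: FRET, ex 480 nm, em 540 and 671 nm; read-out basis: % inhibition from 671/540 nm acceptor-to-donor ratio, scaled between controls; benchmarks: DMSO low control, neomycin B high control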
Hits are given with their value; n = inactive; x = not tested or not shown; [ ] = remark or other dose. The list is not random: actives were taken first. Their share in the collection is about 1.8%.

SMILES | PTPN22 inh 2 | PTPN22 act | PTK2B oligo ant | HIV Rev-RRE inh
CCCc1cc(=O)n2[nH]c(C)cc2n1 | n | n | n | n
Cc1ccc(N2CCN(S(=O)(=O)c3ccc(F)c(C)c3)CC2)c(C)c1 | n | n | -3.2 | n
CCc1ccccc1NC(=O)CSc1nnc(Cn2cnc3ccccc32)o1 | n | n | n | n
O=c1[nH]c(Nc2ccc(F)cc2)cc2ccccc12 | n | n | n | 47
CC(C)(C)OC(=O)CN1C(=O)C(Sc2n[nH]c(-c3ccccc3)n2)CCc2ccccc21 (configuration not stated) | n | n | n | n
CS(=O)(=O)c1sc2nc(-c3cccs3)cc(-c3ccccc3)c2c1N | n | n | n | 36
CCOC(=O)c1cnc2ccc(C)cc2c1NCCO | n | n | n | n
Cc1cc(Cl)c(S(=O)(=O)N2CCSCC2)cc1OCC(=O)NC1CCCCC1 | n | n | -3.7 | n
O=C(Nc1nnc(C2CC2)s1)c1cc(-c2ccccc2)nn1-c1ccccc1 | x | x | -3.2 | x
CC(C)(C)c1ccc(C(=O)OCCNC(=O)c2c(Cl)nc3ccccn23)cc1 | n | n | -3.2 | n
COc1cc(/C=C2\SC(c3ccc(C)cc3)=NC2=O)cc(OC)c1OC | n | n | n | 51
O=c1[nH]c(=O)n(Cc2ccco2)c2c1C(C(F)(F)F)(C(F)(F)F)N=C(Cc1ccccc1)N2 | n | n | -3.7 | n
Cc1c(C(=O)Nc2ccc3c(c2)OCCO3)sc2nc(-c3ccccc3)cn12 | n | n | -3.6 | n
CCOC(=O)C(C(=O)OCC)c1cc(Br)c2noc3c2c1C(=O)c1ccccc1-3 | n | n | n | 58
Cc1ccc(/C=c2/sc3nnc(-c4ccccc4Cl)n3c2=O)o1 | n | n | n | n
Cn1c(=O)n(CCN2CCOCC2)c(=O)c2c1nc1n2CCN1c1ccccc1 | n | n | x | n
O=C(c1ccco1)[C@@H]1[C@@H]2C(=O)N(c3ccc(Br)cc3)C(=O)[C@@H]2C2c3ccccc3C=CN21 (some centres not stated) | n | n | n | 41
O=C(NCCCn1ccnc1)C1c2ccccc2Oc2ccccc21 | n | n | n | n
CC(C)CNS(=O)(=O)c1ccc(CCC(=O)Nc2ccc3c(c2)OCCO3)cc1 | n | n | n | n
CCOc1cc(/C=N\O)cc(Cl)c1OCC | n | n | n | n
COc1ccccc1CN=Cc1[nH]c2ccc(Br)c(Cl)c2c1O | n | n | n | 87[fluorescence artefact?]
COC(=O)c1nn(-c2ccc(Cl)cc2)c(=O)cc1Sc1ccccn1 | n | n | n | n
CCOC(=O)C1=C(CSc2nc(CC)c(C)cc2C#N)OC(N)=C(C#N)C1c1ccc(OC)cc1 (configuration not stated) | n | n | n | n
COc1ccc(S(=O)(=O)Nc2ccc(S(=O)(=O)N3CCCC3)cc2)cc1 | n | n | n | n
CCSc1nnc(NC(=O)CSc2nc3c(cc2C#N)CCCC3)s1 | n | n | -3.2 | n
SMILES | PTPN22 inh 2 | PTPN22 act | PTK2B oligo ant | HIV Rev-RRE inh
c1ccc(-c2nnc(CN3CCCc4ccccc43)o2)cc1 | n | n | n | 84[fluorescence artefact?]
Cn1c(-c2ccc(C=O)s2)nc2c3ccccc3c3ccccc3c21 | n | n | -3.6 | 81
Cc1cc(NC(=O)CSc2nc3cc(Cl)ccc3s2)no1 | n | n | n | n
O=c1oc2c3c4c(cc2c(C(F)(F)F)c1CCN1CCOCC1)CCCN4CCC3 | n | n | n | 113[fluorescence artefact?]
O=[N+]([O-])c1ccc(N2CCN(c3ccc(Cl)nn3)CC2)cc1NC1CC1 | n | n | n | n
CCOC(=O)c1c(N2C(=O)Nc3cc(Cl)c(Cl)cc3N2O)sc2c1CCCCC2 | 32 | n | n | n
CC(=O)N1c2c(cc(Br)cc2S(=O)(=O)NCc2ccc3c(c2)OCO3)CC1C (configuration not stated) | x | x | n | x
CCCCNc1oc(-c2ccc(OC)cc2)nc1S(=O)(=O)c1ccccc1 | n | n | n | n
C=CCOC(=O)Nc1c(C(=O)OC)[nH]c2ccc(Cl)cc12 | n | n | n | n
CC1(C)CC(=O)C2=C(C1)N(c1cccc(Cl)c1)C(=O)NC2(C(F)(F)F)C(F)(F)F | x | x | n | x
Clc1ccc(C2=CC(c3ccco3)n3ncnc3N2)cc1 (configuration not stated) | n | n | n | 122[fluorescence artefact?]
CC(=O)Nc1cc(C(=O)OCC(=O)c2ccc(Cl)cc2Cl)ccc1C | n | n | n | n
Cc1nnc(C)n1/N=C/c1cc(Br)cc(Br)c1O | n | n | n | n
CC(C)C(=O)NC(c1ccccc1Cl)c1c(O)ccc2ccccc12 (configuration not stated) | n | n | -3.8 | n
CCCc1nc(SCC(=O)Nc2nnc(CC)s2)c2c(C)c(C)sc2n1 | n | n | -3.7 | n
CC(=O)[C@@H]1[C@@H]2C(=O)N(C3CCCCC3)C(=O)[C@@H]2C2c3ccccc3C=CN21 (some centres not stated) | n | n | x | 41
CCOc1ccc(C2C=C(c3ccc(C)cc3)Nc3nnnn32)cc1 (configuration not stated) | n | n | n | 39
O=C1N=C(N2CCOCC2)S/C1=C/c1cccs1 | n | n | n | n
CCOC(=O)Cn1c(S(=O)(=O)Cc2ccc(F)cc2)nc(-c2ccccc2)c1-c1ccccc1 | n | n | n | n
O=C(CSc1nc2ccccc2c2nc3ccccc3n12)NCc1ccco1 | 30 | n | n | n
O=C(C1=C(O)C(=O)N(c2ncccn2)C1c1ccc(Cl)cc1)c1ccco1 (configuration not stated) | n | n | n | n
CC(=O)NC1(C(F)(F)F)C(=O)Nc2c1c(=O)[nH]c(=O)n2Cc1ccco1 (configuration not stated) | n | n | n | n
O=C(CSc1nc2cc(Cl)ccc2s1)c1cc2ccccc2o1 | n | n | n | 68
Cc1ccc(S(=O)(=O)c2c(COC(=O)c3ccc(Cl)cc3)c(-c3ccccc3)nn2C)cc1 | n | n | n | 73
CCC(Sc1nc(N)cc(N)n1)C(=O)O (configuration not stated) | n | n | n | n
SMILES | PTPN22 inh 2 | PTPN22 act | PTK2B oligo ant | HIV Rev-RRE inh
COC(=O)c1ccc(N2CCC(c3cc(-c4ccc(OC)cc4)n[nH]3)CC2)c([N+](=O)[O-])c1 | n | n | n | n
COC(=O)c1cc(OC)c(OC)cc1NC(=O)CSc1ccccc1 | n | n | n | n
COc1ccc2nc(N3CCC(O)CC3)c(C#N)cc2c1 | n | n | n | 37
CC(=O)c1sc2nc(-c3cccs3)cc(C(F)(F)F)c2c1N | n | n | n | 107[fluorescence artefact?]
COc1cc(-c2c(C#N)c(N)nc3c2CCCC3)ccc1O | n | n | n | n
O=[n+]1c2c(n([O-])c3cc(F)c(N4CCCC4)cc31)CCCC2 | n | n | n | 79[fluorescence artefact?]
O=C(CCn1c(=O)[nH]c2ccsc2c1=O)Nc1ccc(F)c(F)c1 | n | n | n | n

Source: PubChem
